Reference: ChEMBL document CHEMBL1133755, “Synthesis of fluorosugar analogues of 2,5,6-trichloro-1-(beta-D-ribofuranosyl)benzimidazole as antivirals with potentially increased glycosidic bond stability” (J Med Chem, 2000)

What was measured:
[1] = test system: HFF; assay: Compound was tested for antiviral activity against human cytomegalovirus (HCMV) by plaque reduction assay using HFF cells; format: functional, cell-based
Outline: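 HCMV plaque reduction assay in HFF cells, run in duplicate. Value reported as IC50. Highest concentration tested 10 or 100.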

[2] = test system: Human alphaherpesvirus 1; assay: Compound was tested for antiviral activity against herpes simplex virus type 1 (HSV-1); format: functional, organism-based
Outline: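 HSV-1 activity read by ELISA in quadruplicate wells, with the plaque assay used for the DHPG control. Value reported as IC50. Top concentration tested 10 or 100.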

[3] = Compound was tested for inhibition activity of human oral carcinoma cell line (KB ) cells in quadruplicate assay.; format: functional, cell-based
Outline: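 KB cell growth inhibition was run in quadruplicate wells and reported as IC50, meaning the concentration that halves growth. Values marked > indicate that 50% inhibition was not reached at the highest concentration tested.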

[4] = test system: HFF; assay: Compound was tested for visual cytotoxicity on human foreskin fibroblasts (HFF) cells; format: functional, cell-based
Outline: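 Cytotoxicity in HFF cells scored visually at the time HCMV plaques were counted. Results from duplicate experiments.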

[5] = test system: HFF; assay: Compound was tested for antiviral activity against human cytomegalovirus (HCMV) by yield reduction assay using HFF cells; format: functional
Outline: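 HCMV yield reduction assay in HFF cells, run in duplicate. Value reported as IC90. Highest concentration tested 10 or 100.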

Row | Structure (SMILES) | IC50 [1] | IC50 [2] | IC50 [3] | IC50 [4] | IC90 [5]
1 | OC[C@H]1O[C@@H](n2cnc3cc(Cl)c(Cl)cc32)[C@H](F)[C@@H]1O | > 100 µM | > 100 µM | > 100 µM | > 100 µM | –
2 | O[C@H]1[C@H](OC(c2ccccc2)(c2ccccc2)c2ccccc2)[C@@H](COC(c2ccccc2)(c2ccccc2)c2ccccc2)O[C@H]1n1c(Cl)nc2cc(Cl)c(Cl)cc21 | > 10 µM | > 100 µM | > 100 µM | > 100 µM | –
3 | Clc1cc2nc(Cl)n([C@@H]3O[C@H](COC(c4ccccc4)(c4ccccc4)c4ccccc4)[C@@H](OC(c4ccccc4)(c4ccccc4)c4ccccc4)[C@@H]3OC(c3ccccc3)(c3ccccc3)c3ccccc3)c2cc1Cl | > 10 µM | > 100 µM | > 100 µM | > 100 µM | –
4 | OC[C@H]1O[C@@H](n2c(Cl)nc3cc(Cl)c(Cl)cc32)[C@@H](F)[C@@H]1O | 8 µM | 50 µM | 60 µM | 32 µM | 8 µM
5 | OC[C@H]1O[C@@H](n2c(Br)nc3cc(Cl)c(Cl)cc32)[C@H](F)[C@@H]1O | 17 µM | > 100 µM | 80 µM | 100 µM | –
6 | O=C(OC[C@H]1O[C@@H](n2c(Cl)nc3cc(Cl)c(Cl)cc32)[C@@H](F)[C@@H]1OC(=O)c1ccccc1)c1ccccc1 | – | – | 100 µM | – | –
7 | CC(C)Nc1nc2cc(Cl)c(Cl)cc2n1[C@@H]1O[C@H](CO)[C@@H](O)[C@H]1F | > 100 µM | > 100 µM | > 100 µM | > 100 µM | –
8 | OC[C@H]1O[C@@H](n2c(Cl)nc3cc(Cl)c(Cl)cc32)C(O)[C@@H]1F (stereo not given in full) | 9.4 µM | > 100 µM | > 100 µM | 40 µM | 13 µM
9 | OC[C@H]1O[C@@H](n2c(Br)nc3cc(Cl)c(Cl)cc32)[C@H](O)[C@@H]1O | – | – | > 100 µM | – | 0.2 µM
10 | OC[C@H]1O[C@@H](n2c(Cl)nc3cc(Cl)c(Cl)cc32)[C@H](O)[C@@H]1O | – | – | 210 µM | – | 1.4 µM
11 | OC[C@H]1O[C@@H](n2cnc3cc(Cl)c(Cl)cc32)[C@H](O)[C@@H]1O [DICHLORORIBOBENZIMIDAZOLE] | – | – | 36 µM | – | 19 µM
12 | Nc1nc2c(ncn2COC(CO)CO)c(=O)[nH]1 [GANCICLOVIR] | – | – | > 100 µM | > 100 µM | 1.6 µM
